Data on eleven compounds can be found in ChEMBL document CHEMBL1811767, “Quinoxalin-2(1H)-one derivatives as inhibitors against hepatitis C virus” (J Med Chem, 2011).

SMILES strings stand for the structures. Active and inactive are the calls of the source. The rule behind the calls is not given here.

Series [1] deals with Hepatitis C virus. The experiment in a line: Antiviral activity against Hepatitis C virus infected in human Huh7ET cells assessed as inhibition of dicistronic viral RNA replication at 20 uM after 72 hrs by luciferase reporter gene assay. Also on record: scale not given: the % may be the effect or the level left. The series is classed as functional, Hepacivirus hominis, Huh-7. The method in brief: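 Primary screen at single 20 μM in replicon Huh 7 ET cells (5000/well, DMEM without G418, overnight seeding). After 72 h exposure, replicon luciferase measured with Steady-Glo. Value expressed as percent inhibition relative to control cells.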
In general terms: Reporter assays use an easily measured gene product as a stand-in for the process of interest.

A short description of series [2]: Cytotoxicity against human Huh7ET cells at 20 uM by CytoTox-one cell proliferation assay. The series is classed as cell-based. The following applies: huh-7, 20 µM. The method in brief: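 Huh 7 ET replicon cells exposed to single 20 μM for 72 h in primary screen; viability by tetrazolium-based CytoTox-1 assay, reported as percent relative to control cells.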
A short description of series [3]: Selectivity index, ratio of IC50 for human Huh7ET cells to EC50 for Hepatitis C virus. The class given is toxicity, cell-based, Huh-7. To be noted: read-out: Ratio IC50/EC50. The method in brief:
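SI taken as IC50 (CytoTox-1 viability, Huh 7 ET replicon cells, 72 h) divided by EC50 (replicon luciferase, same cells and exposure); each from four-replicate averages.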

For series [4], the system named is Hepatitis C virus. The experiment in a line: Antiviral activity against Hepatitis C virus infected in human Huh7ET cells assessed as inhibition of dicistronic viral RNA replication after 72 hrs by luciferase reporter gene assay. The class given is functional, organism-based, Hepacivirus hominis. The following applies: Huh-7, 72 h. The procedure, abridged: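 HCV replicon Huh 7 ET cells seeded 5000/well in DMEM without G418 overnight; compounds dissolved in DMSO, diluted in DMEM, dose-response. After 72 h, replicon-derived luciferase read by Steady-Glo. Mean of four replicates; EC50 = concentration inhibiting HCV RNA replication by 50%.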

Series [5] deals with Hepacivirus hominis. The experiment in a line: Inhibition of Hepatitis C virus NS5B polymerase.
The test system of series [6] is Hepacivirus hominis. The experiment in a line: Inhibition of Hepatitis C virus protease.
Series [7] in a line: Cytotoxicity against human Huh7ET cells by CytoTox-one cell proliferation assay. To be noted: Huh-7. The class given is cell-based. The procedure, abridged:
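Parallel plate of replicon Huh 7 ET cells (5000/well, DMEM without G418), compounds from DMSO stocks diluted in DMEM, 72 h. Viability by tetrazolium-based CytoTox-1 proliferation assay. Mean of four replicates; IC50 = concentration decreasing cell viability by 50%.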

For `CCN(c1cc2ncc(=O)[nH]c2cc1Nc1nc(-c2ccccc2)cs1)C1CCCCC1`, in the series with Hepatitis C virus [1], the Activity turned out to be 35%. In addition, the “Cell viability relative to control” value in series [2] was 58%.
With `CN(c1cc2ncc(=O)[nH]c2cc1Nc1nc(-c2ccccc2)cs1)C1CCCCC1`, the selectivity ratio in series [3] is 37.4. In addition, the EC50 with Hepatitis C virus [4] was determined as 1.67 µM. The inhibition result with Hepacivirus hominis [5] and in the series with Hepacivirus hominis [6] was “inactive” in each case. The compound also returned an IC50 in series [7] of 62.5 µM.
In the case of `O=c1cnc2cc(N3CCN(c4ccc(F)cc4)CC3)c(Nc3nc(-c4ccccc4)cs3)cc2[nH]1`, the Activity with Hepatitis C virus [1] is on record as 35%. The “Cell viability relative to control” value in series [2] amounted to 84.3%.
The corresponding values for `CCOC(=O)C1CCN(c2cc3ncc(=O)[nH]c3cc2Nc2nc(-c3ccccc3)cs2)CC1` are 37.6% and 59.6%.
The corresponding values for `O=c1cnc2cc(OC3CCCCC3)c(Nc3nc(-c4ccccc4)cs3)cc2[nH]1` are 4.9% and 74.4%.
The corresponding values for `O=c1cnc2cc(N3CCCCC3)c(Nc3nc(-c4ccccc4)cs3)cc2[nH]1` are 9% and 35.1%.
For `CN(c1cc2ncc(=O)[nH]c2cc1Nc1nc(-c2cccnc2)cs1)C1CCCCC1`, the selectivity ratio in series [3] amounted to 2.09. Moreover, the EC50 with Hepatitis C virus [4] turned out to be 5.49 µM. Besides, in series [7], it took 11.5 µM to reach half-maximal inhibition (IC50).
The corresponding values for `CN(c1cc2ncc(=O)[nH]c2cc1NC(=S)Nc1ccccc1)C1CCCCC1` are less than 2.8, more than 20 µM and 49.6 µM.
Turning to `CN(c1cc2ncc(=O)[nH]c2cc1NC(=S)NC(=O)c1ccco1)C1CCCCC1`, the selectivity ratio in series [3] is 9.6. The EC50 with Hepatitis C virus [4] is 1.8 µM. Besides, the IC50 in series [7] was determined as 17.3 µM.
In the case of `CN(c1cc2ncc(=O)[nH]c2cc1Nc1nc(-c2ccc(F)cc2)cs1)C1CCCCC1`, in series [3], the selectivity ratio is 1.9. Also, the EC50 in the series with Hepatitis C virus [4] turned out to be 5.26 µM. In series [7], the IC50 came to 9.92 µM.
For the compound `CN(c1cc2ncc(=O)[nH]c2cc1NC(=S)NC(=O)c1cccc(C(F)(F)F)c1)C1CCCCC1`, the selectivity ratio in series [3] is 7.5. Further, in the series on Hepatitis C virus [4], the EC50 worked out at 4.08 µM. For the same compound, inhibition in series [7] was half-maximal at 31.5 µM (IC50).

The term EC50 denotes the concentration giving half of the maximal effect. As usually defined, the IC50 is the concentration that gives 50% inhibition.
